Results: ChEMBL document CHEMBL1671727, “Expression, purification, and characterization of Aspergillus fumigatus sterol 14-alpha demethylase (CYP51) isoenzymes A and B” (Antimicrob Agents Chemother, 2010)
Activity calls are given as the source filed them. The rule behind the calls is not given here.

Tests used:
[1] = molecular target: T1, 14-alpha sterol demethylase (Neosartorya fumigata (Aspergillus fumigatus)) (UniProt Q96W81); assay: Binding affinity to Aspergillus fumigatus AF293 sterol 14-alpha demethylase isoenzyme B expressed in Escherichia coli assessed as spectral dissociation constant
T1 sequence (whole entry): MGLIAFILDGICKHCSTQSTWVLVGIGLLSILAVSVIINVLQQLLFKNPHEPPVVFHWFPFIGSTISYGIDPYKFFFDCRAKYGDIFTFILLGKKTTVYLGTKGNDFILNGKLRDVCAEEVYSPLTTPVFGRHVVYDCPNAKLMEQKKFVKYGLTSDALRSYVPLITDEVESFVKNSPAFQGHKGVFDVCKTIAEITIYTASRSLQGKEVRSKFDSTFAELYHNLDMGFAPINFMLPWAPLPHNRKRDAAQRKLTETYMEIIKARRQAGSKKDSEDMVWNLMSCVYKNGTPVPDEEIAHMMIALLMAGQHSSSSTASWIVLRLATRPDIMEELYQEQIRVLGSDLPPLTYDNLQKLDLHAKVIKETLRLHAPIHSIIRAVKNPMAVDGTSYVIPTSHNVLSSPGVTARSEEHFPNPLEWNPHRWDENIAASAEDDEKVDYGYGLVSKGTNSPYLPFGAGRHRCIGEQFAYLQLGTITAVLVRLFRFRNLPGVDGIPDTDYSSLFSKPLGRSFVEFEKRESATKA
Method in brief: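 His-tagged CYP51 (Af293 sequence, codon-optimised, E. coli-expressed), cholate-solubilised and Ni-NTA purified, at 1 μM in 0.1 M Tris-HCl pH 8.1 with 25% glycerol. Azole (0.05 mg/ml DMSO stock) titrated in split 4.5 mm cuvettes, with DMSO added to the reference. Difference spectra were read at 500–350 nm. Peak-to-trough change was plotted against concentration. Kd came from Morrison (tight binding), Michaelis-Menten or Hill fits.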

[2] = molecular target: T1, 14-alpha sterol demethylase (Neosartorya fumigata (Aspergillus fumigatus)); assay: Binding affinity to 1 uM recombinant Aspergillus fumigatus AF293 sterol 14-alpha demethylase isoenzyme B from Escherichia coli membrane suspension assessed as spectral dissociation constant
[3] = molecular target: T1, 14-alpha sterol demethylase (Neosartorya fumigata (Aspergillus fumigatus)); assay: Binding affinity to Aspergillus fumigatus AF293 sterol 14-alpha demethylase isoenzyme B expressed in Escherichia coli assessed as generation of type I difference spectrum at 4.8 uM

Row | Structure (SMILES) | Ks [1] | Ks [2] | Activity [3]
1 | CC(C)=CCC[C@@H](C)[C@H]1CC[C@@]2(C)C3=C(CC[C@]12C)[C@@]1(C)CC[C@H](O)C(C)(C)[C@@H]1CC3 | 8.6 µM | 3.1 µM | –
2 | C=C(CC[C@@H](C)[C@H]1CC[C@@]2(C)C3=C(CC[C@]12C)[C@@]1(C)CC[C@H](C)C(C)(C)C1CC3)C(C)C (stereo not given in full) | 22.6 µM | 4.1 µM | Active
